# Experimental data taken from ChEMBL document CHEMBL5058577, “EUbOPEN Chemogenomics Library 2 (Multiplex)” (2022).
# Tested on: HEK-293T
# Test: Multiplex assay against HEK293T
# Assay type: toxicity, cell-based
# Conditions: human
# How it was run: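 Hoechst33342, BioTracker Green Microtubule Cytoskeleton Dye, MitoTracker Red and Annexin V Alexa Fluor 680 were added to live cells at seeding, and imaging on a CQ1 microscope at 37°C and 5% CO2 followed compound addition. Gating by CellPathfinder machine learning separated cells into Hoechst high-intensity objects or normal cells, then normal cells into healthy, pyknosed or fragmented nuclei, then pyknosed cells into mitotic or apoptotic. Per cents of healthy-nucleus cells are reported for the tubulin, mitochondrial-mass and membrane-permeability phenotypes.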
# [1] = 12 h, 1 µM, compound concentration 1 uM, replicate 1
# [2] = 12 h, 1 µM, compound concentration 1 uM, replicate 2
# [3] = 12 h, 10 µM, compound concentration 10 uM, replicate 1
# [4] = 12 h, 10 µM, compound concentration 10 uM, replicate 2
# [5] = 24 h, 1 µM, compound concentration 1 uM, replicate 1
# [6] = 24 h, 1 µM, compound concentration 1 uM, replicate 2
# [7] = 24 h, 10 µM, compound concentration 10 uM, replicate 1
# [8] = 24 h, 10 µM, compound concentration 10 uM, replicate 2
# [9] = 48 h, 1 µM, compound concentration 1 uM, replicate 1
# [10] = 48 h, 1 µM, compound concentration 1 uM, replicate 2
# [11] = 48 h, 10 µM, compound concentration 10 uM, replicate 1
# [12] = 48 h, 10 µM, compound concentration 10 uM, replicate 2
compound,measurement,setting,value
CSc1nc(NC2CCCC2)c([N+](=O)[O-])c(NC2CCCC2)n1 [GS-39783],Population Apoptotic (%),[1],45%
same,Population Fragmented Nuclei (%),[1],11%
same,Population Healthy Nuclei (%),[1],74%
same,Population Hoechst High Intensity Objects (%),[1],8%
same,Population Membrane Permeable-Phenotype (%),[1],0%
same,Population Mitochondria Different-Phenotype (%),[1],41%
same,Population Mitotic Cells (%),[1],54%
same,Population Normal (%),[1],91%
same,Population Pyknosed Nuclei (%),[1],14%
same,Population Tubulin-Different-Phenotype (%),[1],30%
same,Total Cell Count,[1],346
same,Population Apoptotic (%),[2],40%
same,Population Fragmented Nuclei (%),[2],3%
same,Population Healthy Nuclei (%),[2],85%
same,Population Hoechst High Intensity Objects (%),[2],4%
same,Population Mitochondria Different-Phenotype (%),[2],68%
same,Population Mitotic Cells (%),[2],59%
same,Population Normal (%),[2],95%
same,Population Pyknosed Nuclei (%),[2],11%
same,Population Tubulin-Different-Phenotype (%),[2],27%
same,Total Cell Count,[2],301
same,Population Apoptotic (%),[3],29%
same,Population Fragmented Nuclei (%),[3],6%
same,Population Healthy Nuclei (%),[3],81%
same,Population Hoechst High Intensity Objects (%),[3],6%
same,Population Membrane Permeable-Phenotype (%),[3],0%
same,Population Mitochondria Different-Phenotype (%),[3],50%
same,Population Mitotic Cells (%),[3],70%
same,Population Normal (%),[3],93%
same,Population Pyknosed Nuclei (%),[3],12%
same,Population Tubulin-Different-Phenotype (%),[3],40%
same,Total Cell Count,[3],449
same,Population Apoptotic (%),[4],40%
same,Population Fragmented Nuclei (%),[4],5%
same,Population Healthy Nuclei (%),[4],84%
same,Population Hoechst High Intensity Objects (%),[4],5%
same,Population Mitochondria Different-Phenotype (%),[4],68%
same,Population Mitotic Cells (%),[4],60%
same,Population Normal (%),[4],94%
same,Population Pyknosed Nuclei (%),[4],10%
same,Population Tubulin-Different-Phenotype (%),[4],29%
same,Total Cell Count,[4],406
same,Population Apoptotic (%),[5],30%
same,Population Fragmented Nuclei (%),[5],12%
same,Population Healthy Nuclei (%),[5],76%
same,Population Hoechst High Intensity Objects (%),[5],7%
same,Population Membrane Permeable-Phenotype (%),[5],0%
same,Population Mitochondria Different-Phenotype (%),[5],25%
same,Population Mitotic Cells (%),[5],69%
same,Population Normal (%),[5],92%
same,Population Pyknosed Nuclei (%),[5],11%
same,Population Tubulin-Different-Phenotype (%),[5],19%
same,Total Cell Count,[5],492
same,Population Apoptotic (%),[6],38%
same,Population Fragmented Nuclei (%),[6],7%
same,Population Healthy Nuclei (%),[6],84%
same,Population Hoechst High Intensity Objects (%),[6],8%
same,Population Mitochondria Different-Phenotype (%),[6],51%
same,Population Mitotic Cells (%),[6],61%
same,Population Normal (%),[6],91%
same,Population Pyknosed Nuclei (%),[6],7%
same,Total Cell Count,[6],360
same,Population Apoptotic (%),[7],27%
same,Population Fragmented Nuclei (%),[7],11%
same,Population Healthy Nuclei (%),[7],78%
same,Population Hoechst High Intensity Objects (%),[7],5%
same,Population Membrane Permeable-Phenotype (%),[7],1%
same,Population Mitochondria Different-Phenotype (%),[7],30%
same,Population Mitotic Cells (%),[7],72%
same,Population Normal (%),[7],94%
same,Population Pyknosed Nuclei (%),[7],10%
same,Population Tubulin-Different-Phenotype (%),[7],30%
same,Total Cell Count,[7],553
same,Population Apoptotic (%),[8],37%
same,Population Fragmented Nuclei (%),[8],8%
same,Population Healthy Nuclei (%),[8],83%
same,Population Hoechst High Intensity Objects (%),[8],6%
same,Population Membrane Permeable-Phenotype (%),[8],0%
same,Population Mitochondria Different-Phenotype (%),[8],52%
same,Population Mitotic Cells (%),[8],62%
same,Population Normal (%),[8],93%
same,Population Pyknosed Nuclei (%),[8],7%
same,Population Tubulin-Different-Phenotype (%),[8],28%
same,Total Cell Count,[8],474
same,Population Apoptotic (%),[9],35%
same,Population Fragmented Nuclei (%),[9],15%
same,Population Healthy Nuclei (%),[9],74%
same,Population Hoechst High Intensity Objects (%),[9],3%
same,Population Membrane Permeable-Phenotype (%),[9],1%
same,Population Mitochondria Different-Phenotype (%),[9],22%
same,Population Mitotic Cells (%),[9],64%
same,Population Normal (%),[9],96%
same,Population Pyknosed Nuclei (%),[9],9%
same,Population Tubulin-Different-Phenotype (%),[9],22%
same,Total Cell Count,[9],775
same,Population Apoptotic (%),[10],30%
same,Population Fragmented Nuclei (%),[10],13%
same,Population Healthy Nuclei (%),[10],77%
same,Population Hoechst High Intensity Objects (%),[10],6%
same,Population Membrane Permeable-Phenotype (%),[10],0%
same,Population Mitochondria Different-Phenotype (%),[10],32%
same,Population Mitotic Cells (%),[10],69%
same,Population Normal (%),[10],93%
same,Population Pyknosed Nuclei (%),[10],8%
same,Population Tubulin-Different-Phenotype (%),[10],24%
same,Total Cell Count,[10],505
same,Population Apoptotic (%),[11],17%
same,Population Fragmented Nuclei (%),[11],14%
same,Population Healthy Nuclei (%),[11],78%
same,Population Hoechst High Intensity Objects (%),[11],3%
same,Population Membrane Permeable-Phenotype (%),[11],1%
same,Population Mitochondria Different-Phenotype (%),[11],27%
same,Population Mitotic Cells (%),[11],82%
same,Population Normal (%),[11],96%
same,Population Pyknosed Nuclei (%),[11],7%
same,Population Tubulin-Different-Phenotype (%),[11],21%
same,Total Cell Count,[11],856
same,Population Apoptotic (%),[12],30%
same,Population Fragmented Nuclei (%),[12],13%
same,Population Healthy Nuclei (%),[12],77%
same,Population Hoechst High Intensity Objects (%),[12],5%
same,Population Membrane Permeable-Phenotype (%),[12],0%
same,Population Mitochondria Different-Phenotype (%),[12],35%
same,Population Mitotic Cells (%),[12],69%
same,Population Normal (%),[12],94%
same,Population Pyknosed Nuclei (%),[12],8%
same,Total Cell Count,[12],647
